The record followed here is ChEMBL document CHEMBL2417451, “Synthesis, antimicrobial and cytotoxic activities of some novel thiazole clubbed 1,3,4-oxadiazoles” (Eur J Med Chem, 2013).

For test [1], the system named is Candida albicans. Description: Ratio of ketoconazole MIC to compound MIC for Candida albicans MTCC 227. It is filed as functional.
In another test the test system is Aspergillus clavatus. Put plainly: Antifungal activity against Aspergillus clavatus MTCC 1323 by conventional broth microdilution method. It is filed as functional. A digest of the protocol:
(§1)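 Tube broth microdilution. Compounds were diluted in DMSO from a 2000 μg/mL stock. The primary screen used 500, 250 and 200 μg/mL, and actives were retested at 100, 62.5, 50 and 25 μg/mL. Tubes were incubated overnight. MIC was the lowest concentration with no visible growth (at least 99% inhibition). Clear tubes were subcultured overnight at 37 °C.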
In general terms: In broth dilution the organism is exposed to a series of concentrations in liquid medium.

Test [2] deals with Escherichia coli. Description: Antibacterial activity against Escherichia coli MTCC 443 by conventional broth microdilution method. It is filed as functional. In short, it runs like this: as §1
Test [3] has as its system Pseudomonas aeruginosa. Description: Antibacterial activity against Pseudomonas aeruginosa MTCC 1688 by conventional broth microdilution method. It is filed as functional. In short, it runs like this:
as §1

In test [4] the test system is Aspergillus niger. Description: Antifungal activity against Aspergillus niger MTCC 282 by conventional broth microdilution method. It is filed as functional. In short, it runs like this:
as §1

Test [5] relates to Candida albicans. Description: Antifungal activity against Candida albicans MTCC 227 by conventional broth microdilution method. It is filed as functional. In short, it runs like this: as §1
The subject of test [6] is Streptococcus pyogenes. Description: Antibacterial activity against Streptococcus pyogenes MTCC 442 by conventional broth microdilution method. It is filed as functional. A digest of the protocol:
as §1

Test [7] concerns Staphylococcus aureus. Put plainly: Antibacterial activity against Staphylococcus aureus MTCC 96 by conventional broth microdilution method. It is filed as functional. In short, it runs like this: as §1
Test [8] concerns Aspergillus niger. Put plainly: Ratio of ketoconazole MIC to compound MIC for Aspergillus niger MTCC 282. It is filed as functional.
For another test, the system named is HeLa. Description: Cytotoxicity against human HeLa cells after 24 hrs by MTT assay. It is filed as cell-based. A digest of the protocol: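 HeLa cells were grown in MEM with 10% FBS, 1% glutamine and gentamicin under humidified 5% CO2. 1.0 × 10^4 cells were exposed to 1–100 μM compound (0.1% DMSO in medium) for 24 h at 37 °C. MTT at 1 mg/mL was added for 5 h at 37 °C, formazan was dissolved in DMSO, and A540 was read. Run in triplicate; IC50 reported.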
For orientation: Formazan colour is commonly taken as a measure of viable cells.

For test [9], the system named is Escherichia coli. Put plainly: Ratio of chloramphenicol MIC to compound MIC for Escherichia coli MTCC 443. It is filed as functional.
Test [10] relates to Staphylococcus aureus. Description: Ratio of chloramphenicol MIC to compound MIC for Staphylococcus aureus MTCC 96. It is filed as functional.
The test system of test [11] is Pseudomonas aeruginosa. Put plainly: Ratio of chloramphenicol MIC to compound MIC for Pseudomonas aeruginosa MTCC 1688. It is filed as functional.
For test [12], the system named is Streptococcus pyogenes. Put plainly: Ratio of chloramphenicol MIC to compound MIC for Streptococcus pyogenes MTCC 442. It is filed as functional.

pIC50: −log10 of the molar value. In brackets after ≈: the same amount, converted by molar mass.

By MIC is commonly meant the lowest concentration that inhibits growth of the organism. High values mean a need for much substance, low ones inhibition by little substance. Usually pIC50 stands for −log10 of the IC50, conventionally taken in molar units. A low value points to a large IC50. `COc1ccc(NCn2nc(-c3sc(NC(C)=O)nc3C)oc2=S)cc1`: the Ratio in the test with Candida albicans [1] and with Aspergillus niger [8] was 2 throughout. The MIC is 62.5 µg/mL (≈ 160 µM) against Aspergillus clavatus; 500 µg/mL (≈ 1280 µM) with Escherichia coli [2]; 500 µg/mL (≈ 1280 µM) in the test with Pseudomonas aeruginosa [3]; 25 µg/mL (≈ 63.9 µM) against Aspergillus niger [4]; 25 µg/mL (≈ 63.9 µM) in the test on Candida albicans [5]; greater than 1000 µg/mL in the test on Streptococcus pyogenes [6]. Besides, the MIC in the test on Staphylococcus aureus [7] worked out at 500 µg/mL (≈ 1280 µM). The pIC50 in the test with HeLa is 4.01.
Consider `CC(=O)Nc1nc(C)c(-c2nn(CNc3ccccc3[N+](=O)[O-])c(=S)o2)s1`, for which the MIC amounted to 500 µg/mL (≈ 1230 µM) against Aspergillus clavatus; 500 µg/mL (≈ 1230 µM) in the test with Escherichia coli [2]; 250 µg/mL (≈ 615 µM) against Pseudomonas aeruginosa [3]; 500 µg/mL (≈ 1230 µM) in the test with Aspergillus niger [4]; 250 µg/mL (≈ 615 µM) against Candida albicans [5]; 250 µg/mL (≈ 615 µM) in the test with Streptococcus pyogenes [6]. The molecule further returned an MIC in the test on Staphylococcus aureus [7] of 100 µg/mL (≈ 246 µM).
As for `CC(=O)Nc1nc(C)c(-c2nn(CNc3cccc([N+](=O)[O-])c3)c(=S)o2)s1`, the MIC in the test on Aspergillus clavatus was 250 µg/mL (≈ 615 µM); in the test with Escherichia coli [2] it was 50 µg/mL (≈ 123 µM); against Pseudomonas aeruginosa [3], 50 µg/mL (≈ 123 µM); with Aspergillus niger [4], 100 µg/mL (≈ 246 µM); in the test with Candida albicans [5], 500 µg/mL (≈ 1230 µM); against Streptococcus pyogenes [6] it was 100 µg/mL (≈ 246 µM). For the same molecule, 50 µg/mL (≈ 123 µM) was the least that counted as inhibitory with Staphylococcus aureus [7] (MIC). Moreover, the pIC50 in the test on HeLa is less than 4.00.
Consider `CC(=O)Nc1nc(C)c(-c2nn(CNc3ccc([N+](=O)[O-])cc3)c(=S)o2)s1`, for which the MIC against Aspergillus clavatus amounted to 100 µg/mL (≈ 246 µM); with Escherichia coli [2] it was 12.5 µg/mL (≈ 30.8 µM); against Pseudomonas aeruginosa [3], 12.5 µg/mL (≈ 30.8 µM); against Aspergillus niger [4], 250 µg/mL (≈ 615 µM); in the test on Candida albicans [5], 500 µg/mL (≈ 1230 µM); in the test with Streptococcus pyogenes [6], 25 µg/mL (≈ 61.5 µM). Moreover, the MIC in the test on Staphylococcus aureus [7] is 25 µg/mL (≈ 61.5 µM). Further, the Ratio is 4 in the test on Escherichia coli [9], 2 in the test on Staphylococcus aureus [10], 4 with Pseudomonas aeruginosa [11] and 2 in the test with Streptococcus pyogenes [12]. The pIC50 with HeLa was 4.02.
Consider `CC(=O)Nc1nc(C)c(-c2nn(CNc3ccccc3C)c(=S)o2)s1`, for which the MIC in the test on Aspergillus clavatus was 250 µg/mL (≈ 666 µM); in the test on Escherichia coli [2], 250 µg/mL (≈ 666 µM); in the test with Pseudomonas aeruginosa [3] it was 100 µg/mL (≈ 266 µM); against Aspergillus niger [4], 500 µg/mL (≈ 1330 µM); in the test on Candida albicans [5], 500 µg/mL (≈ 1330 µM); against Streptococcus pyogenes [6] it was 250 µg/mL (≈ 666 µM). This molecule also yielded an MIC with Staphylococcus aureus [7] of 500 µg/mL (≈ 1330 µM).
On to `CC(=O)Nc1nc(C)c(-c2nn(CNc3cccc(C)c3)c(=S)o2)s1`, for which the MIC against Aspergillus clavatus is 500 µg/mL (≈ 1330 µM); in the test on Escherichia coli [2], 250 µg/mL (≈ 666 µM); in the test on Pseudomonas aeruginosa [3] it was 500 µg/mL (≈ 1330 µM); against Aspergillus niger [4] it was 500 µg/mL (≈ 1330 µM); in the test with Candida albicans [5], 500 µg/mL (≈ 1330 µM); in the test with Streptococcus pyogenes [6], 500 µg/mL (≈ 1330 µM). The molecule also yielded an MIC in the test on Staphylococcus aureus [7] of 500 µg/mL (≈ 1330 µM).
For `CC(=O)Nc1nc(C)c(-c2nn(CNc3ccc(C)cc3)c(=S)o2)s1`, the MIC in the test on Aspergillus clavatus is 250 µg/mL (≈ 666 µM); in the test with Escherichia coli [2], 500 µg/mL (≈ 1330 µM); in the test with Pseudomonas aeruginosa [3], greater than 1000 µg/mL; with Aspergillus niger [4], 250 µg/mL (≈ 666 µM); in the test with Candida albicans [5], 500 µg/mL (≈ 1330 µM); against Streptococcus pyogenes [6], greater than 1000 µg/mL. The MIC in the test with Staphylococcus aureus [7] stood at 500 µg/mL (≈ 1330 µM).
Turning to `CC(=O)Nc1nc(C)c(-c2nn(CNc3ccccc3F)c(=S)o2)s1`, the MIC in the test on Aspergillus clavatus is 500 µg/mL (≈ 1320 µM); with Escherichia coli [2], 250 µg/mL (≈ 659 µM); against Pseudomonas aeruginosa [3], 500 µg/mL (≈ 1320 µM); with Aspergillus niger [4], greater than 1000 µg/mL; with Candida albicans [5] it was 500 µg/mL (≈ 1320 µM); in the test with Streptococcus pyogenes [6], 100 µg/mL (≈ 264 µM). The molecule also gave an MIC against Staphylococcus aureus [7] of 250 µg/mL (≈ 659 µM).
On to `CC(=O)Nc1nc(C)c(-c2nn(CNc3cccc(F)c3)c(=S)o2)s1`, for which the MIC was greater than 1000 µg/mL with Aspergillus clavatus; 50 µg/mL (≈ 132 µM) in the test on Escherichia coli [2]; 50 µg/mL (≈ 132 µM) against Pseudomonas aeruginosa [3]; 500 µg/mL (≈ 1320 µM) in the test on Aspergillus niger [4]; 500 µg/mL (≈ 1320 µM) against Candida albicans [5]; 100 µg/mL (≈ 264 µM) with Streptococcus pyogenes [6]. In the test with Staphylococcus aureus [7], this molecule displayed an MIC of 50 µg/mL (≈ 132 µM). In addition, the pIC50 in the test with HeLa is less than 4.00.
As to `CC(=O)Nc1nc(C)c(-c2nn(CNc3ccc(F)cc3)c(=S)o2)s1`, the MIC against Aspergillus clavatus was greater than 1000 µg/mL; with Escherichia coli [2], 12.5 µg/mL (≈ 32.9 µM); in the test with Pseudomonas aeruginosa [3], 12.5 µg/mL (≈ 32.9 µM); against Aspergillus niger [4], 500 µg/mL (≈ 1320 µM); in the test with Candida albicans [5], 500 µg/mL (≈ 1320 µM); in the test with Streptococcus pyogenes [6], 25 µg/mL (≈ 65.9 µM). 12.5 µg/mL (≈ 32.9 µM) was the least that counted as inhibitory with Staphylococcus aureus [7] (MIC). Besides, the Ratio was found to be 4 in the test on Escherichia coli [9], 4 in the test with Staphylococcus aureus [10], 4 with Pseudomonas aeruginosa [11] and 2 with Streptococcus pyogenes [12]. Besides, the pIC50 in the test with HeLa is less than 4.00.
As to `COc1ccccc1NCn1nc(-c2sc(NC(C)=O)nc2C)oc1=S`, the MIC in the test with Aspergillus clavatus was 250 µg/mL (≈ 639 µM); with Escherichia coli [2] it was 500 µg/mL (≈ 1280 µM); in the test on Pseudomonas aeruginosa [3], 250 µg/mL (≈ 639 µM); against Aspergillus niger [4] it was 250 µg/mL (≈ 639 µM); in the test with Candida albicans [5] it was 500 µg/mL (≈ 1280 µM); against Streptococcus pyogenes [6], greater than 1000 µg/mL. This molecule also yielded an MIC with Staphylococcus aureus [7] of 500 µg/mL (≈ 1280 µM).
With `COc1cccc(NCn2nc(-c3sc(NC(C)=O)nc3C)oc2=S)c1`, the minimal inhibitory concentration (MIC) with Aspergillus clavatus stood at 500 µg/mL (≈ 1280 µM); against Escherichia coli [2], 500 µg/mL (≈ 1280 µM); in the test with Pseudomonas aeruginosa [3], 500 µg/mL (≈ 1280 µM); with Aspergillus niger [4], 100 µg/mL (≈ 255 µM); against Candida albicans [5], 250 µg/mL (≈ 639 µM); with Streptococcus pyogenes [6], 500 µg/mL (≈ 1280 µM). Moreover, the MIC against Staphylococcus aureus [7] is greater than 1000 µg/mL.
For `O=C(N[C@H](CO)[C@H](O)c1ccc([N+](=O)[O-])cc1)C(Cl)Cl` [CHLORAMPHENICOL], the MIC with Escherichia coli [2], in the test with Pseudomonas aeruginosa [3], in the test with Streptococcus pyogenes [6] and with Staphylococcus aureus [7] was 50 µg/mL (≈ 155 µM) throughout.
In the case of `CC(=O)N1CCN(c2ccc(OCC3COC(Cn4ccnc4)(c4ccc(Cl)cc4Cl)O3)cc2)CC1` (stereo unspecified) [KETOCONAZOLE], the MIC against Aspergillus clavatus, with Aspergillus niger [4] and against Candida albicans [5] was 50 µg/mL (≈ 94.1 µM) throughout.
